Data reported in ChEMBL document CHEMBL3108740, “Design, synthesis, and biological evaluation of 1-phenylpyrazolo[3,4-e]pyrrolo[3,4-g]indolizine-4,6(1H,5H)-diones as new glycogen synthase kinase-3β inhibitors” (J Med Chem, 2013).
≈ marks a conversion by molar mass, not a printed value. Values belong to the molecule of their own block, whether it stands above or below them. Calls of active or inactive are those of the source. The calls are words filed in the database; no cut-off is given here.

Columns and labels:
[1] = target: T1, Glycogen synthase kinase-3 beta (Homo sapiens, UniProt P49841); assay: Inhibition of GSK-3beta (unknown origin) using (RREGGMSRPAS(p)VDG as substrate assessed as 32P[gamma-ATP] incorporation into substrate after 15 mins by autoradiography
Target sequence in this assay (P49841 whole entry): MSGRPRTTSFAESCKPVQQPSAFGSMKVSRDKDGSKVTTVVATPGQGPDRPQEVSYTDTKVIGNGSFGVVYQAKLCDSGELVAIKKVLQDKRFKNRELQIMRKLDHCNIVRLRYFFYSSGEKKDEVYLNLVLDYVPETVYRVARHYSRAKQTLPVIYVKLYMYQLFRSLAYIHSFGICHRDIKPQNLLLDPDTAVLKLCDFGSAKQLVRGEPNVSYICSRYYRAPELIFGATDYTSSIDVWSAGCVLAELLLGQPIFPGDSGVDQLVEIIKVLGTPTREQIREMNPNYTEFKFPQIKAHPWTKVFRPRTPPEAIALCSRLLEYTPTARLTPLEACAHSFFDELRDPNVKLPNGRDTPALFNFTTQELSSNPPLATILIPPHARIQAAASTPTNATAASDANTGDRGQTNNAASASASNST

[2] = target: T1, Glycogen synthase kinase-3 beta; assay: Inhibition of human GSK-3beta-mediated tau phosphorylation in doxycycline/synthetic tau fibril-induced HEK293 cells assessed as increase in faster-mobility 17025 band at 1 uM after 48 hrs by Immunoblotting analysis; format: cell-based
How it was run: (§1)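 HEK-293 cells express full-length 4-repeat tau (T40) carrying P301L under a doxycycline-regulated promoter. Doxycycline induces expression; 48 h later cells are seeded with synthetic fibrils made from recombinant tau. They are then treated with 1 µM compound or vehicle for 48 h, with non-fibril cells as controls. Lysates are immunoblotted with AT180 (pT231/pS235), 17025 (total tau) and GAPDH as loading control.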
Target sequence in this assay (P49841 whole entry, looked up): as the sequence (P49841 whole entry) above

[3] = target: T1, Glycogen synthase kinase-3 beta; assay: Inhibition of human GSK-3beta-mediated tau phosphorylation in doxycycline/synthetic tau fibril-induced HEK293 cells assessed as increase in faster-migrating AT180 band at 1 uM after 48 hrs by Immunoblotting analysis; format: cell-based; how it was run: as §1
Target sequence in this assay (P49841 whole entry, looked up): as the sequence (P49841 whole entry) above

[4] = target: T1, Glycogen synthase kinase-3 beta; assay: Inhibition of GSK3beta in human NCI/ADR-RES cells up to 5 uM; format: cell-based
How it was run: (§2)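 Ovarian carcinoma OVCAR-8 cells and their cognate P-glycoprotein-overexpressing line NCI/ADR-RES. Compound tested at concentrations up to 5 µM.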
Target sequence in this assay (P49841 whole entry, looked up): as the sequence (P49841 whole entry) above

[5] = target: Serine/threonine-protein kinase RAF and Dual specificity mitogen-activated protein kinase kinase 1 (Raf/MEK) (Homo sapiens) (UniProt P04049+Q02750); assay: Inhibition of human RAF1/MEK1 at 1 uM; format: protein assay
How it was run: (§3)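 Selectivity panel of 17 human protein kinases, each tested at a single 1 µM concentration. Read-out was percent inhibition of kinase activity. Values are the average of two independent measurements.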

[6] = target: cAMP-dependent protein kinase catalytic subunit alpha (Homo sapiens) (UniProt P17612); assay: Inhibition of human PKAalpha at 1 uM; how it was run: as §3
[7] = target: T2, Serine/threonine-protein kinase Sgk1 (Homo sapiens) (UniProt O00141); assay: Inhibition of human recombinant SGK1 using ATP/Ulight-RRRSLLE as substrate at 1 uM after 30 mins by LANCE assay; how it was run: as §3
T2 sequence (whole entry): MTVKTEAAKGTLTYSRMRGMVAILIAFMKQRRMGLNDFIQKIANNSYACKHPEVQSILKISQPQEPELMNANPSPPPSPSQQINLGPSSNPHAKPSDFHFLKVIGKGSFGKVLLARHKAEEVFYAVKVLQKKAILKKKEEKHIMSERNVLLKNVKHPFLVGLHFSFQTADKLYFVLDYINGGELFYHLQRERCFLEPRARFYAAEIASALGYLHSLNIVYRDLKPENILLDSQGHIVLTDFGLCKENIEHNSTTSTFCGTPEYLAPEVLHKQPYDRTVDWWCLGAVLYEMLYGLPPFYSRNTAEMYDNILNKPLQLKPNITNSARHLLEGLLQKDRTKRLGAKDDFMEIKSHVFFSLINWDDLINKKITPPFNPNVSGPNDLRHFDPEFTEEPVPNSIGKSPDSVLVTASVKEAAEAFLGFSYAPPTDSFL

[8] = target: Rho-associated protein kinase 1 (Homo sapiens) (UniProt Q13464); assay: Inhibition of human recombinant ROCK1 using ATP/Ulight-RRRSLLE as substrate at 1 uM after 30 mins by LANCE assay; how it was run: as §3
[9] = target: Proto-oncogene tyrosine-protein kinase receptor Ret (Homo sapiens) (UniProt P07949); assay: Inhibition of human recombinant RET expressed in insect cells using ATP/biotinyl-betaAbetaAbetaAAEEEEYFELVAKKK as substrate at 1 uM after 30 mins by HTRF assay; how it was run: as §3
Chain of Proto-oncogene tyrosine-protein kinase receptor Ret (Homo sapiens) (P07949 whole entry): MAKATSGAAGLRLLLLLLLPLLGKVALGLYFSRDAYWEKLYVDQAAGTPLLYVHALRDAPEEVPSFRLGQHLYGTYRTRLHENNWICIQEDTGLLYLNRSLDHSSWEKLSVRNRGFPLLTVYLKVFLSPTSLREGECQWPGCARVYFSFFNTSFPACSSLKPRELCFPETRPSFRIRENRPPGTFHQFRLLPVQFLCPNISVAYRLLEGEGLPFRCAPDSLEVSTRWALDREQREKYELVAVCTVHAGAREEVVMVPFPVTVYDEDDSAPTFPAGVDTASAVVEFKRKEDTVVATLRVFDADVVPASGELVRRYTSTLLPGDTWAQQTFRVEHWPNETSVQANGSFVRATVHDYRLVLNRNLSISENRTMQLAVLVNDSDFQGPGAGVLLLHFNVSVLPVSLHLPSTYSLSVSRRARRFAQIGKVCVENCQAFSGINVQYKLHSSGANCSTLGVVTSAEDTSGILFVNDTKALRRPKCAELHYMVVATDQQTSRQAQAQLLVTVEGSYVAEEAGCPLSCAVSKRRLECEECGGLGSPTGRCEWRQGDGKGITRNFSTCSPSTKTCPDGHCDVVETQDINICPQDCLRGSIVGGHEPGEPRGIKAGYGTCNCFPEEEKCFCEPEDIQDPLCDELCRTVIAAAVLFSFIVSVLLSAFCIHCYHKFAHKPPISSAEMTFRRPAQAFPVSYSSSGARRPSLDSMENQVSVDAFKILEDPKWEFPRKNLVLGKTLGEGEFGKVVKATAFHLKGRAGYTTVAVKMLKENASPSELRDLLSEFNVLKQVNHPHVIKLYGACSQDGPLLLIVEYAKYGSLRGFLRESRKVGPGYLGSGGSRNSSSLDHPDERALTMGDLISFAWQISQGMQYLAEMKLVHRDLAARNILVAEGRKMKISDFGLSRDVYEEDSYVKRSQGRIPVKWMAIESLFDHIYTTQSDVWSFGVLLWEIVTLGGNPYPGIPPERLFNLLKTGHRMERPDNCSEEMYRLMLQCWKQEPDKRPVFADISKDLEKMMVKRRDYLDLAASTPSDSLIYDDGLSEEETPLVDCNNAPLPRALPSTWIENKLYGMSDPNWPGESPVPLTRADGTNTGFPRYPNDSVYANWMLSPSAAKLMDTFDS

Homo sapiens [10] = organism: Homo sapiens; assay: Inhibition of human recombinant PKA alpha expressed in Escherichia coli using ATP/Ulight-RRRSLLE as substrate at 1 uM after 10 mins by LANCE assay
How it was run: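 Single-concentration (1 µM) percent inhibition within a 17-member human kinase panel. Values are the average of two independent measurements.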

[11] = target: T1, Glycogen synthase kinase-3 beta; assay: Inhibition of human GSK-3beta-mediated tau phosphorylation in doxycycline/synthetic tau fibril-induced HEK293 cells assessed as decrease in slow mobility of AT180 band at 1 uM after 48 hrs by Immunoblotting analysis; format: cell-based; how it was run: as §1
Target sequence in this assay (P49841 whole entry, looked up): as the sequence (P49841 whole entry) above

[12] = target: T3, Mitogen-activated protein kinase 13 (Homo sapiens) (UniProt O15264); assay: Inhibition of human recombinant P38delta expressed in Escherichia coli using ATP/Ulight-CFFKNIVTPRTPPPSQGK-amide as substrate at 1 uM after 15 mins by LANCE assay; how it was run: as §3
T3 sequence (whole entry): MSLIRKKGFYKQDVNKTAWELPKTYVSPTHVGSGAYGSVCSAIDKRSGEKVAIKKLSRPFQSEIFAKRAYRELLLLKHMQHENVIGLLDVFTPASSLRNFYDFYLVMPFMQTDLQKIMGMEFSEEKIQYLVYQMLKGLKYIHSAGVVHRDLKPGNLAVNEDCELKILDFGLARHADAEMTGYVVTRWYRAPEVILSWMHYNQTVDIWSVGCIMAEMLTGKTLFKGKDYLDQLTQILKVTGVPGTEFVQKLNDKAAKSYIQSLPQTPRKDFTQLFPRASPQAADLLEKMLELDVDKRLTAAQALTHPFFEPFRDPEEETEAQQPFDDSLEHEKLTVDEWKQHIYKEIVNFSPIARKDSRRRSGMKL

[13] = target: Leucine-rich repeat serine/threonine-protein kinase 2 (Homo sapiens) (UniProt Q5S007); assay: Inhibition of human recombinant LRRK2 expressed in insect cells using ATP/Ulight-RRRSLLE as substrate at 1 uM after 60 mins by LANCE assay; how it was run: as §3
[14] = target: Vascular endothelial growth factor receptor 2 (Homo sapiens) (UniProt P35968); assay: Inhibition of human recombinant VGFR2 expressed in insect sf9 cells using ATP/Ulight-CAGAGAIETDKEYYTVKD as substrate at 1 uM after 60 mins by LANCE assay; how it was run: as §3
Chain of Vascular endothelial growth factor receptor 2 (Homo sapiens) (P35968 whole entry): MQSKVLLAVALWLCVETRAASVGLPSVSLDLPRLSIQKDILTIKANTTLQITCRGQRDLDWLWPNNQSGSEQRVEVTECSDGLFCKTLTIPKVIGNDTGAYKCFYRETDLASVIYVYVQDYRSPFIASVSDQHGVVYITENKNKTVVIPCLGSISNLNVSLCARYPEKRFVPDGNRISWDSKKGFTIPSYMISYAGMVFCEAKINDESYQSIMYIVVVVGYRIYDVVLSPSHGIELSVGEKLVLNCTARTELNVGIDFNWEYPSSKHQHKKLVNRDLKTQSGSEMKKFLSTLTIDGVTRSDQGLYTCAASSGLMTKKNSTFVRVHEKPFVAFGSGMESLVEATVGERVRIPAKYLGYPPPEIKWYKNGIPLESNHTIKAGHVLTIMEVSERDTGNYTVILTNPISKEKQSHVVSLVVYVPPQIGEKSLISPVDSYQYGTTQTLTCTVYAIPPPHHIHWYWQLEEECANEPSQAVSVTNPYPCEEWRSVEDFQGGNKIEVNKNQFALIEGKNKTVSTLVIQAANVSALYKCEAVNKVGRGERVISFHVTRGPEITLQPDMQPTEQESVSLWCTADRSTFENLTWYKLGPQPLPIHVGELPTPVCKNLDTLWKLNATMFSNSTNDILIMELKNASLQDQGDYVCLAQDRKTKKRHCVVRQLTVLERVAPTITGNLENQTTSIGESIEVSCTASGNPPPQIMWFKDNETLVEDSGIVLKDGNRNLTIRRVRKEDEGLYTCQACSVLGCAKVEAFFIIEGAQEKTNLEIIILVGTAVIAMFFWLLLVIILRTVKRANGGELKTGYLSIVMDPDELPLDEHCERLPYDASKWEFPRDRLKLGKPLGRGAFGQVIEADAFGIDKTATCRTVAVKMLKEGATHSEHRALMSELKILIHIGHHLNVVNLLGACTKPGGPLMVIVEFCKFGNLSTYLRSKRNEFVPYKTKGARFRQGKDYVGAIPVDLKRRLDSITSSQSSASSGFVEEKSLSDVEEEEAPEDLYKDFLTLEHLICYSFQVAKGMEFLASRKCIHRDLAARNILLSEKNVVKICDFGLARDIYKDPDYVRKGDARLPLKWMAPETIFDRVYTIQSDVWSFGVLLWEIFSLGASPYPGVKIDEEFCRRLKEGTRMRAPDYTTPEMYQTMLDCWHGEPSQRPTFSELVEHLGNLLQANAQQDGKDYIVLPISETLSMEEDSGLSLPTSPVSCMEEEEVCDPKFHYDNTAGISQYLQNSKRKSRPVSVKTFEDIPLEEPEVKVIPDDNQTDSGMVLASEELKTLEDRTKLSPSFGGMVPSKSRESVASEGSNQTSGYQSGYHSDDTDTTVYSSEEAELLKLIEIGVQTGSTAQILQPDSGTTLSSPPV

[15] = target: Mitogen-activated protein kinase 3 (Homo sapiens) (UniProt P27361); assay: Inhibition of human recombinant ERK1 expressed in Escherichia coli using ATP/Ulight-CFFKNIVTPRTPPPSQGK-amide as substrate at 1 uM after 30 mins by LANCE assay; how it was run: as §3
Chain of Mitogen-activated protein kinase 3 (Homo sapiens) (P27361 whole entry): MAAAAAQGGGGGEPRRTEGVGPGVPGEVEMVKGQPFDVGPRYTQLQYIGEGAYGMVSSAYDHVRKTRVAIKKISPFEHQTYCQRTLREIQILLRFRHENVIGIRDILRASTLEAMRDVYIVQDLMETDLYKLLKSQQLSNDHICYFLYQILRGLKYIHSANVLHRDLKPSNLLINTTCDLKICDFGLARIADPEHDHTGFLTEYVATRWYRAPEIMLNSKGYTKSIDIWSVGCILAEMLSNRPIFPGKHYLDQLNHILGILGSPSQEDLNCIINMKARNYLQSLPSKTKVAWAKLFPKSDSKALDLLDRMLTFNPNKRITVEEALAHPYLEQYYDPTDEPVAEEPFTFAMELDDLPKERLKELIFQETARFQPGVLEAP

[16] = target: Cyclin-dependent kinase 5/CDK5 activator 1 (Homo sapiens) (UniProt Q00535+Q15078); assay: Inhibition of human recombinant CDK5/p35 expressed in insect cells using ATP/Ulight-CFFKNIVTPRTPPPSQGK-amide as substrate at 1 uM after 60 mins by LANCE assay; how it was run: as §3
[17] = target: Calcium/calmodulin-dependent protein kinase type II subunit alpha (Homo sapiens) (UniProt Q9UQM7); assay: Inhibition of human recombinant CaMK2alpha using ATP/Ulight-CGSGSGRPRTSSFAEG as substrate at 1 uM after 30 mins by LANCE assay; how it was run: as §3
Chain of Calcium/calmodulin-dependent protein kinase type II subunit alpha (Homo sapiens) (Q9UQM7 whole entry): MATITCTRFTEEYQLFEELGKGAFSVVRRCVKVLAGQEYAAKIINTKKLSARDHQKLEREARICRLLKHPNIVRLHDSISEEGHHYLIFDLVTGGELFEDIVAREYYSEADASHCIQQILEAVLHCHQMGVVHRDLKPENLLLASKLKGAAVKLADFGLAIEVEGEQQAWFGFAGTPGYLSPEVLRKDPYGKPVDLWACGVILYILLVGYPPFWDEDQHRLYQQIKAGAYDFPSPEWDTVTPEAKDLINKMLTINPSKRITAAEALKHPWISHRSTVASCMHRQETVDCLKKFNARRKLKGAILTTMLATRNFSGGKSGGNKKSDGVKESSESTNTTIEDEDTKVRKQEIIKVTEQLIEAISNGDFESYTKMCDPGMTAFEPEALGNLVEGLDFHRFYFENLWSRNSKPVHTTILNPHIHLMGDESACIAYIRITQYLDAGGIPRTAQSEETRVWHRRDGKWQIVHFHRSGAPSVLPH

[18] = target: Tyrosine-protein kinase Fyn (Homo sapiens) (UniProt P06241); assay: Inhibition of human recombinant Fyn expressed in insect cells using ATP/biotinyl-betaAbetaAbetaAYQAEENTYDEYEN as substrate at 1 uM after 60 mins by HTRF assay; how it was run: as §3
[19] = target: Platelet-derived growth factor receptor beta (Homo sapiens) (UniProt P09619); assay: Inhibition of human recombinant PDGFRbeta expressed in insect cells using ATP/Ulight-PolyGAT[EAY(1:1:1)]n as substrate at 1 uM after 30 mins by LANCE assay; how it was run: as §3
[20] = target: Receptor-type tyrosine-protein kinase FLT3 (Homo sapiens) (UniProt P36888); assay: Inhibition of human FLT3 at 1 uM; how it was run: as §3
Chain of Receptor-type tyrosine-protein kinase FLT3 (Homo sapiens) (P36888 whole entry): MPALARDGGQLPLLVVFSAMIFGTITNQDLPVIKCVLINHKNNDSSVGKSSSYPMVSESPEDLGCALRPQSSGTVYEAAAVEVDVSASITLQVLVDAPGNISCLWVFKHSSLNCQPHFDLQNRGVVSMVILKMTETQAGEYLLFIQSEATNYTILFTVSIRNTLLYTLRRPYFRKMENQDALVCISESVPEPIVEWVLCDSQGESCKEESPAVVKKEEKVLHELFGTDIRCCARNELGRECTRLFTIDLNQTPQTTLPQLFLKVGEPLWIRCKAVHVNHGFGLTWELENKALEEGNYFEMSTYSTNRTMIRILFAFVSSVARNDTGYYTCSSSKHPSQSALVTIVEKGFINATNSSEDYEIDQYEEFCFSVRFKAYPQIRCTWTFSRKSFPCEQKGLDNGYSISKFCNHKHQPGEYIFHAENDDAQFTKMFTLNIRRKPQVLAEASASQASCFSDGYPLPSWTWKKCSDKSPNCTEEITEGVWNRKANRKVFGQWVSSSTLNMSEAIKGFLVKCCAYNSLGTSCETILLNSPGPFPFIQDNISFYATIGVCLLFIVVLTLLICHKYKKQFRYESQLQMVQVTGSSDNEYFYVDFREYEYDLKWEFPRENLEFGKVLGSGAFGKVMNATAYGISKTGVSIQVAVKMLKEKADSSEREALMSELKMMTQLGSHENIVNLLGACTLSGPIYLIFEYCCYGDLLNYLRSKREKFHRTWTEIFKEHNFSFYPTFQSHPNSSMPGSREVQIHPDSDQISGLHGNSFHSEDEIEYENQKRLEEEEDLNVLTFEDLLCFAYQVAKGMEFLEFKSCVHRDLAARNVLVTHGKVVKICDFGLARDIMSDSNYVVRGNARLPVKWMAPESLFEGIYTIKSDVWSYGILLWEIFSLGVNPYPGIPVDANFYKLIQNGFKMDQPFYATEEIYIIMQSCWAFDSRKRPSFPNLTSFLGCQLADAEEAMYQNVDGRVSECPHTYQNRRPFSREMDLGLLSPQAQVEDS

[21] = target: Glycogen synthase kinase-3 alpha (Homo sapiens) (UniProt P49840); assay: Inhibition of human recombinant GSK-3alpha using ATP/Ulight-CFFKNIVTPRTPPPSQGK-amide as substrate at 1 uM after 60 mins by LANCE assay; how it was run: as §3
[22] = target: T4, Aurora kinase A (Homo sapiens) (UniProt O14965); assay: Inhibition of human recombinant Aurora A expressed in insect sf21 cells using ATP/Ulight-RRRSLLE as substrate at 1 uM after 15 mins by LANCE assay; how it was run: as §3
T4 sequence (whole entry): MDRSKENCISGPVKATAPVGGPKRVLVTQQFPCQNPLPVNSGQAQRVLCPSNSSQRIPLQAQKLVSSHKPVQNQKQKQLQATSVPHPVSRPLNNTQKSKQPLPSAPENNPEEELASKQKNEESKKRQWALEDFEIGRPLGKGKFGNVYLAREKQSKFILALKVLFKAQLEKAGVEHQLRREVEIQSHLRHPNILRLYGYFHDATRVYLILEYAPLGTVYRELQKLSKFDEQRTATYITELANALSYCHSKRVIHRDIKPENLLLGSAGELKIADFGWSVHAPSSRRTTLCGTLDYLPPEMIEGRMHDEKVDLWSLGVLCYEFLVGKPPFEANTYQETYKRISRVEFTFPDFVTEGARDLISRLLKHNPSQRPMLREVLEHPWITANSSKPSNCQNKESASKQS

Homo sapiens [23] = organism: Homo sapiens; assay: Selectivity ratio of IC50 for human recombinant CDK2 to IC50 for GSK-3beta (unknown origin)
[24] = target: Cyclin-dependent kinase 2 (Homo sapiens, UniProt P24941); assay: Inhibition of human recombinant CDK2 using ATP/Ulight-CFFKNIVTPRTPPPSQGK-amide as substrate after 30 mins by LANCE assay
[25] = Aqueous solubility of the compound at pH 7.4; format: physicochemical
[26] = target: T1, Glycogen synthase kinase-3 beta; assay: Inhibition of GSK3beta in human OVCAR8 cells up to 5 uM; format: cell-based; settings: OVCAR-8; how it was run: as §2
Target sequence in this assay (P49841 whole entry, looked up): as the sequence (P49841 whole entry) above

SMILES: COc1ccccc1-n1ncc2c3c(c4cccn4c21)C(=O)NC3=O
IC50 [1]: 1000 nM

SMILES: Cc1ccccc1-n1nc(C)c2c3c(c4cccn4c21)C(=O)NC3=O
IC50 [1]: 440 nM

SMILES: Cc1nn(-c2ccc(Cl)cc2Cl)c2c1c1c(c3cccn32)C(=O)NC1=O
inhibition [2]: Active | inhibition [3]: Active | inhibition [4]: inactive | inhibition [5]: < 10% | inhibition [6]: < 10% | inhibition [7]: < 10% | inhibition [8]: < 10% | inhibition [9]: < 10% | inhibition (Homo sapiens [10]): < 10% | inhibition [11]: Active | inhibition [12]: < 10% | inhibition [13]: < 10% | inhibition [14]: < 10% | inhibition [15]: < 10% | inhibition [16]: < 10% | inhibition [17]: < 10% | inhibition [18]: < 10% | inhibition [19]: 13.7% | inhibition [20]: 30% | inhibition [21]: 98.3% | inhibition [22]: < 10% | Ratio IC50 (Homo sapiens [23]): > 10 | IC50 [24]: 2800 nM | IC50 [1]: 240 nM | solubility [25]: 3.1 µM (≈ 1.19 µg/mL) | inhibition [26]: inactive

SMILES: Cc1nn(-c2ccccc2)c2c1c1c(c3cccn32)C(=O)NC1=O
IC50 [1]: 690 nM

SMILES: Cc1nn(-c2ccccc2Cl)c2c1c1c(c3cccn32)C(=O)NC1=O
IC50 [1]: 940 nM

The next lines start with the values.

IC50 [1]: 1690 nM
SMILES: O=C1NC(=O)c2c1c1cnn(-c3ccccc3)c1n1cccc21

IC50 [1]: 1210 nM
SMILES: Cc1ccccc1-n1ncc2c3c(c4cccn4c21)C(=O)NC3=O

IC50 [1]: 810 nM
SMILES: O=C1NC(=O)c2c1c1cnn(-c3ccccc3Cl)c1n1cccc21
